AP ELISA ortho = alternative pathway complement inhibition, orthogonal assay. Human serum alternative complement pathway, LPS-coated ELISA, C3 deposition; tested in compound mixtures. inhibition, % at 5 µM. 62,000 compounds, 0.08% hits;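 active means inhibition above 30% in each of the two pooled mixtures holding the compound, so the lower value exceeds 30%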;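 further: 0% = serum in Mg-EGTA without compound and 100% = EDTA serum blank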
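Assay system: human serum alternative complement pathway, C3 deposition on LPS-coated wells; Dosing: 5 µM per compound in ten-compound mixtures; Detection: Anti-C3 ELISA, OD 450 nm; Buffer or medium: Mg2+-EGTA GVB++ buffer containing human serum at 1:15 dilution; Timing: 1 h at 37 °C; Replication: two different pools per compound.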
Htt clearance = mutant huntingtin protein clearance | 47,000 compounds, 0.42% hits | inhibition, % at 1.5 µM | HeLa Exon1htt(103Q)mCFP, aggregate imaging; zero = plate's median compound well;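 active means inhibition of aggregate fluorescence above about 70%, also judged a hit by eye on the cell image, limit read from the data, passing the limit was not always enough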;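 further: cells exposed to compound for three days before fixation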
M1 antag = blocks the rat M1 muscarinic receptor response to acetylcholine; P08482; CHO-M1 cells, Fluo-4 calcium, ACh EC80 antagonist mode; hits give low values; B-score at 10 µM; 64,000 compounds, 3.4% hits;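 active means calcium fluorescence response, raw or row-and-column corrected B-score, differing from the plate sample mean either way at a set confidence level, mostly lower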
Target sequence (P08482 whole entry, looked up): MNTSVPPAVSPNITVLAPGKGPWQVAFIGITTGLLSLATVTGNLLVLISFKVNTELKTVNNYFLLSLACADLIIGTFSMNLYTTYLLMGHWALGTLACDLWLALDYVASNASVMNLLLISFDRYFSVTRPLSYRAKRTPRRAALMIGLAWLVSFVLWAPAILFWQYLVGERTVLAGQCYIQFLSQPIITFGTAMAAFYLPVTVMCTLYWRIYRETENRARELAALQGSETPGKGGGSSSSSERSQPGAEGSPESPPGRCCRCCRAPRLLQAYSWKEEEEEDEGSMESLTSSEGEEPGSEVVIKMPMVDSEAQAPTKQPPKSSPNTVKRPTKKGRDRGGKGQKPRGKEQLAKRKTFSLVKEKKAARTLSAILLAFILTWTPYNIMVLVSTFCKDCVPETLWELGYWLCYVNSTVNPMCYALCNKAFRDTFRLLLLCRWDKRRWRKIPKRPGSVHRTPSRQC
D1 mod = allosterically modulates the human D1 dopamine receptor; AID 641; 58,000 compounds, 5.9% hits; B-score at 10 µM; HEK293 D1, CRE-luciferase, dopamine EC30 potentiation; actives deviate in either direction;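 active means luminescence count or its row- and column-corrected plate score outside the 99.7% band of the plate's sample wells, on either side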
M1 agonist = M1 muscarinic receptor agonism; CHO-M1 cells, Fluo-4 calcium fluorescence, agonist mode; hits give high values; B-score at 10 µM; 64,000 compounds, 3% hits;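 active means fluorescence rise, raw or as B-score row- and column-corrected plate score, outside the 99.7% band of its plate's samples, either direction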
M1 antag conf = M1 muscarinic receptor (rat) antagonism, confirmed; calcium response (max-min fluorescence) at 10 µM; AID 677; 1,700 compounds, 43% hits; shares compounds with M1 antag; CHO-M1 cells, Fluo-4 calcium, ACh EC80 antagonism; hits give low values;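 active means calcium response below the same-plate mean of wells given acetylcholine alone at its 80%-effect dose, minus 3 SD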;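 further: raw fluorescence intensity difference in arbitrary instrument units and not normalized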
mGluR4 antag = selectivity test for M1 antagonists: human mGluR4 receptor; fluorescence response (max-min) at 10 µM; shares compounds with M1 antag; CHO-mGluR4 calcium flux, Fluo-4 fluorescence, glutamate EC80; hits give low values; 1,700 compounds, 0.9% hits;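 active means fluorescence response below the plate's average for near-maximal glutamate wells, less 3 SD of those wells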;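 further: raw unnormalized fluorescence span taken in the window right after glutamate addition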
The depositor's hits bear a star; . = no result given. A selection: hits, their analogues and other compounds. The true share with any hit is near 9%.

SMILES	AP ELISA ortho	Htt clearance	M1 antag	D1 mod	M1 agonist	M1 antag conf	mGluR4 antag
O=C(CC1Oc2ccccc2NC1=O)NC1CC1 (centres undefined)	18.6	.	-3.87*	-0.329	0.384	552	196
CC(C)CCNC(=O)C(C)N(Cc1ccc(F)cc1)C(=O)c1ccc(CN2CCCCC2)o1 (centres undefined)	-5.1	31.5	-3.25*	0.00274	-0.143	595	219
CCOC(=O)Nc1ccc2c(c1)N(C(=O)CN1CCN(C)CC1)c1ccccc1S2	2.9	8.4	-13.1*	0.0143	-0.699	46.3*	226
COc1cccc(C(=O)Nc2cc(=O)n(C)c(=O)n2C)c1OC	9.8	11.2	-3.78*	-0.284	-0.461	651	238
CCOC(=O)Nc1ccc2c(c1)N(C(=O)CCN(C)C)c1ccccc1S2	9.0	.	-10.3*	-0.713	-0.095	21.9*	251
Cc1ccc(Cl)c2c1NC(=O)C2(O)CC(=O)c1ccc(Br)cc1 (centres undefined)	.	-13.3	.	.	.	.	.
Cc1cc(NC(=O)CCCC(=O)NCc2cccs2)no1	-6.7	.	0.0527	-0.137	-0.0315	.	.
O=C(COc1ccccc1Cl)NC(=O)NC1CCCC1	-0.2	.	-8.73*	-0.169	-0.271	233*	267
Cc1ccc(Cn2c(C(=O)NCCCN3CCOCC3)cc3sccc32)cc1	23.1	.	-3.23*	-0.337	-0.572	510*	267
COc1ccc(C2C(C#N)=C(N)OC(C(C)(C)C)=C2C#N)cc1OC (centres undefined)	9.4	.	-0.407	3.18	0.367	.	.
CC(C)n1c(SCC(N)=O)nc2c1c(=O)[nH]c(=O)n2C	-20.6	.	-0.331	-0.0813	0.5	.	.
O=C(NCc1ccccc1)N1CCC(c2nc3ccccc3[nH]2)CC1	13.3	-0.5	-0.00624	0.165	0.269	.	.
CCCN1Cc2cccc(C(=O)NCc3ccccc3OC)c2C1=O	.	6.8	.	.	.	.	.
O=C(CN1CCOCC1)NCc1ccccc1	14.6	17.2	1.04	0.186	0.376	.	.
CC(=O)NC1=NN(C(C)=O)C(C)(CS(=O)(=O)c2ccc3ccccc3c2)S1 (centres undefined)	.	31.5	.	.	.	.	.
O=C(O)CCCCCN1C(=O)CSC1=S	14.6	.	-6.39*	-0.0179	0.293	667	241
N=c1c2c3c(sc2nc2n1CCC2)CCCC3	-12.6	.	-1.93*	-0.112	-0.0407	634	255
COc1ccc(C(=O)N2CCC(C(=O)Nc3ccccc3OC)CC2)cc1	13.7	.	-4.99*	-0.344	0.19	644	249
Cc1nnc(SCCn2c(N3CCN(Cc4ccccc4)CC3)nc3c2c(=O)[nH]c(=O)n3C)s1	-2.1	2.8	-4.06*	1.31	-1.29	588	246
CC(C)(C)N(Cc1ccccc1)C(=O)c1ccc2c(c1)OCCO2	-10.1	-20.0	-1.79*	-0.055	0.0592	483	204
CCOC(=O)N1CCC(Nc2c(NCCN3CCN(Cc4ccccc4)CC3)c(=O)c2=O)CC1	-2.4	-37.8	-6.73*	2.09	0.0271	551	254
Nc1c(-c2ccc(Cl)cc2)nnn1-c1ccccc1	17.1	-100.3	-3.2*	-1.66	0.407	642	180
CCCCC(=O)Nc1cccc2c1C(=O)N(c1ccccc1)C2=O	8.4	.	-0.398	1.69	1.87	.	.
CC(C)(C)C(=O)/C(C#N)=c1\s/c(=C\c2ccncc2)c(=O)n1CCCN1CCOCC1	-0.9	.	1.12	-0.461	0.295	.	.
COc1ccc(CN(C(=O)CSc2nnc(-c3ccccc3F)o2)c2ccc(F)cc2)cc1	5.2	.	-0.244	-0.0141	0.542	.	.
SMILES	AP ELISA ortho	Htt clearance	M1 antag	D1 mod	M1 agonist	M1 antag conf	mGluR4 antag
CS(=O)(=O)N1CC(C(=O)NC2CC2)Oc2ccc(Cl)cc21 (centres undefined)	.	-55.9	.	.	.	.	.
O=C(Cn1nnc(-c2cccc(C(F)(F)F)c2)n1)N1CCOCC1	9.7	.	-2.13*	-1.67	-0.773	661	182
COc1ccc(C(C)=O)c2c1OCCO2	-0.8	.	-2.23*	0.939	0.132	633	236
CCC(Sc1nc2c(cnn2-c2ccccc2)c(=O)[nH]1)C(=O)OC (centres undefined)	22.9	.	-2.38*	-1.44	-0.225	546	249
O=C(Nc1nc(-c2ccccn2)cs1)C1CC1	-9.2	52.6	0.232	-0.491	-0.0389	.	.
O=C(C1CCCCC1)N(CCN1CCCC1)c1nc2ccccc2s1	2.3	17.6	-2.34*	-1.62	-0.55	718	207
CCOC(=O)c1cccc(NC(=O)CCc2nc(-c3ccc(C)cc3)no2)c1	-4.9	.	-0.33	-0.085	0.471	.	.
C(=N\n1cnnc1)/c1ccc(-c2ccccc2)cc1	6.6	.	-7.45*	1.69	0.455	556	272
CCCN1c2cccc3cccc(c23)S1(=O)=O	4.7	.	0.22	0.00937	1.08	.	.
COC(=O)c1cn(CC(=O)NC2CCCCC2)c2ccccc12	17.9	-2.6	-2.01*	0.127	0.331	572	219
COc1ccc(OC)c(CNC(=O)C2CCN(C(=O)N(C)C)CC2)c1	4.4	.	-3.04*	1.83	-0.32	644	266
CCCCOc1ccc(C(=O)OC2CC(C)N(C)CC2C)cc1 (centres undefined)	14.4	.	-12.7*	.	-0.025	44*	241
CCNC(=O)C1CC(=O)N(Cc2ccc(F)cc2)C(=Nc2ccc(OC)cc2)S1 (centres undefined)	10.5	.	1.34	-1.6	-0.681	.	.
CCNC(=O)c1cc2c(=O)n3cccc(C)c3nc2n(Cc2ccc(C)cc2)c1=N	20.2	.	-2.87*	0.36	0.794	609	198
CC1CCCC(NC(=O)CCn2c(=O)oc3ccccc32)C1C (centres undefined)	-6.6	-3.0	-0.267	-0.0482	0.0331	.	.
CCn1c(SCC(=O)N2CCOCC2)nc2c(c1=O)SC(C)C2 (centres undefined)	-6.1	-2.2	0.558	-0.0048	-0.047	.	.
COc1cccc(C(c2nnnn2Cc2ccco2)N2CCN(c3cccc(C)c3C)CC2)c1OC (centres undefined)	-11.2	-26.7	-4.28*	-0.00787	-0.307	639	202
O=C(CSc1nnc(COc2ccccc2Cl)o1)NC(=O)NC1CCCC1	13.4	-23.4	-0.723	-1.25	0.79	.	.
Cc1nc(NC2=NCN(C3CCCCC3C)CN2)nc2ccccc12 (centres undefined)	-1.9	59.2	-4.95*	-0.199	-1.31	258*	186
COCCN1CN=C(Nc2nc3ccccc3s2)NC1	16.5	-12.2	0.11	-0.14	0.231	.	.
Cc1ccc2c(c1)CCCN2C(=O)c1ccco1	.	40.8	.	.	.	.	.
CCc1ccc(-c2nc(CN3CCC(C(=O)N4CCN(c5ccccc5)CC4)CC3)c(C)o2)cc1	14.8	.	-2.93*	1.38	0.723	486*	255
c1ccc(-c2nnc3sc(-c4csc5c4CCCC5)nn23)cc1	-10.1	59.7	-1.97	1.59	-0.159	.	.
CCN(CC)CCOC(=O)C1(c2ccccc2)CCOCC1	6.3	38.1	-14.8*	0.781	-0.94	102*	237

Source: PubChem
